In ChEMBL document CHEMBL1132294, “Derivatives of the new ring system indolo[1,2-c]benzo[1,2,3]triazine with potent antitumor and antimicrobial activity” (J Med Chem, 1999):
Converted amounts (≈) assume the structure as drawn.

Key:
[1] = system: Mycobacterium tuberculosis; assay: Antibacterial activity was evaluated against Mycobacterium tuberculosis (clinical isolate 1104); assay type: functional
Summary of the method: (§1)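 Broth microdilution in Middlebrook 7H9 with 0.5% glycerol and 10% OADC, containing serial concentrations of compound (diluted in medium from a DMSO solution). Plates were incubated 9 days at 37 °C, and viable bacteria were read by MTT. MIC is the mean of at least three separate experiments.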

Lymphoblastoid cell = assay: Cytotoxicity was evaluated against lymphoblastoid cell line.; assay type: functional; details: Homo sapiens
Shigella = assay: Antibacterial activity was evaluated against shigella.; assay type: functional
Summary of the method: (§2)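 Recent clinical isolates grown in nutrient broth, pH 7.2, inoculum 10³ bacterial cells/tube, with serial compound dilutions. […] Mean of at least three separate experiments.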

Aspergillus fumigatus = assay: Antimycotic activity against Aspergillus fumigatus was evaluated as compound minimum inhibitory concentration at which no macroscopic signs of fungal growth were detected.; assay type: functional
WIL2-NS = assay: Antitumor activity was evaluated against lymphoma cell line Wil2-NS (human splenic B lymphoblastoid cells).; assay type: functional, cell-based
Summary of the method: (§3)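 Exponentially growing leukemia/lymphoma cells resuspended at 1×10⁵ cells/mL in RPMI with serial drug dilutions. Viability by MTT after 4 days at 37 °C. Concentration giving 50% growth inhibition versus untreated controls found by linear regression. Mean of at least three experiments.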

Trichophyton benhamiae = assay: Antimycotic activity against Trichophyton mentagrophytes was evaluated. MIC was defined as compound concentration at which no macroscopic signs of fungal growth were detected.; assay type: functional, Arthroderma benhamiae
Summary of the method: (§4)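 Yeast inocula from 30 h Sabouraud dextrose broth cultures at 37 °C, diluted to 5×10³ cells/mL. Dermatophyte inocula from 5-day cultures, homogenized and diluted to 0.05 OD₅₉₀/mL. Inocula added to medium with serial dilutions, incubated at 37 °C, read visually at 2 days (yeast) or 3 days (dermatophytes). Mean of at least three experiments.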

CCRF-SB = assay: Antitumor activity was evaluated against leukemia cell line CCRF-SB(human acute B lymphoblastic leukemia).; assay type: functional, cell-based; summary of the method: as §3
ACHN = assay: Antitumor activity was evaluated against human renal adenocarcinoma cell line ACHN.; assay type: functional, cell-based
Summary of the method: (§5)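 Solid-tumour and KB lines: exponentially growing cells seeded at 5×10⁴ cells/mL, allowed to adhere 16 h, then serial drug dilutions added. Viability by MTT after 4 days. Growth expressed as % of untreated controls, 50% inhibitory concentration by linear regression. Untreated cells undergo at least three rounds of multiplication.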

IMR-32 = assay: Antitumor activity was evaluated against human neuroblastoma cell line IMR-32.; assay type: functional, cell-based; summary of the method: as §5
KB [2] = assay: Antiproliferative activity against drug-resistant tumor cell line KB7D.; assay type: functional, cell-based; details: Homo sapiens; summary of the method: as §5
MT4 = assay: Antitumor activity was evaluated against leukemia cell line MT-4(human CD4+ T cells expressing the TAT gene of HTLV-1).; assay type: functional, cell-based; summary of the method: as §3
HT-29 = assay: Antitumor activity was evaluated against human colon adenocarcinoma cell line HT-29.; assay type: functional, cell-based; summary of the method: as §5
MOLT-4 = assay: Antitumor activity was evaluated against leukemia cell line MOLT-4(human acute T lymphoblastic leukemia); assay type: functional, cell-based; summary of the method: as §3
Homo sapiens [3] = species on record: Homo sapiens; assay: In vitro Antiproliferative activity against peripheral blood lymphocytes (PBL) after stimulating PBL with PHA and then resuspending in IL-2-containing medium in the presence of compound.; assay type: functional
Summary of the method: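 PBL from HIV-negative donors, isolated on Ficoll-Hypaque and rested overnight. Stimulated with PHA 2.5 μg/mL for 24 h, diluted to 1×10⁵ cells/mL in medium with PHA, IL-2 50 U/mL and compound. Viable cells counted after 6 days. Mean ±SD of three experiments.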

Candida albicans = assay: Antimycotic activity against Candida albicans was evaluated as minimum inhibitory concentration of compound at which no macroscopic signs of fungal growth were detected; assay type: functional; summary of the method: as §4
CCRF-CEM = assay: Antitumor activity was evaluated against leukemia cell line CCRF-CEM(human acute T lymphoblastic leukemia).; assay type: functional, cell-based
Summary of the method: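 Exponentially growing leukemia/lymphoma cells resuspended at 1×10⁵ cells/mL in RPMI with serial drug dilutions. Viability by MTT after 4 days at 37 °C. Mean of at least three experiments.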

[4] = system: Mycolicibacterium fortuitum; assay: Antibacterial activity was evaluated against Mycobacterium fortuitum.; assay type: functional
Summary of the method: (§6)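 Mycobacterial suspension (turbidity of 1 McFarland standard, 10⁸ CFU/mL) added to Middlebrook 7H9 with 0.5% glycerol, 10% OADC and serial compound dilutions. Incubated at 37 °C, 1 day for M. smegmatis and M. fortuitum, 9 days for MAC. Viable mycobacteria counted by MTT. MIC given as mean of at least three separate experiments.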

KB [5] = assay: Antiproliferative activity against drug-resistant tumor cell line KBCamp.; assay type: functional, cell-based; details: Homo sapiens; summary of the method: as §5
[6] = system: Mycolicibacterium smegmatis; assay: Antibacterial activity was evaluated against Mycobacterium smegmatis; assay type: functional; summary of the method: as §6
[7] = system: Mycobacterium tuberculosis; assay: Antibacterial activity was evaluated against Mycobacterium tuberculosis (ATCC); assay type: functional; summary of the method: as §1
Staphylococcus = assay: Antibacterial activity was evaluated against staphylococcus; assay type: functional; summary of the method: as §2
Mycobacterium = assay: Antibacterial activity was evaluated against MAC (Mycobacterium Avium Complex ); assay type: functional; summary of the method: as §6
5637 = assay: Antitumor activity was evaluated against human bladder carcinoma cell line 5637.; assay type: functional, cell-based; summary of the method: as §5
CHO-K1 = assay: Antitumor activity was evaluated against Chinese hamster ovary carcinoma cell line CHO-K1.; assay type: functional, cell-based; details: Cricetulus griseus; summary of the method: as §5
Candida parapsilosis = assay: Antimycotic activity against Candida parapsilosis was evaluated as compound concentration at which no macroscopic signs of fungal growth were detected; assay type: functional; details: Lodderomyces parapsilosis; summary of the method: as §4
Cryptococcus neoformans = assay: Antimycotic activity against Cryptococcus neoformans was evaluated. MIC was defined as compound concentration at which no macroscopic signs of fungal growth were detected.; assay type: functional; summary of the method: as §4
Candida tropicalis = assay: Antimycotic activity against Candida paratropicalis was evaluated. MIC was defined as compound concentration at which no macroscopic signs of fungal growth were detected.; assay type: functional; summary of the method: as §4
HeLa = assay: Antitumor activity was evaluated against human cervix carcinoma cell line HeLa.; assay type: functional, cell-based; summary of the method: as §5
KB [8] = assay: Antiproliferative activity against drug-resistant tumor cell line KBwt.; assay type: functional, cell-based; details: Homo sapiens; summary of the method: as §5
Salmonella = assay: Antibacterial activity was evaluated against salmonella.; assay type: functional; summary of the method: as §2
KB [9] = assay: Antiproliferative activity against drug-resistant tumor cell line KBMDR.; assay type: functional, cell-based; details: Homo sapiens; summary of the method: as §5
Streptococcus = assay: Antibacterial activity was evaluated against streptococcus.; assay type: functional; summary of the method: as §2
L1210 = assay: Antitumor activity was evaluated against leukemia cell line L1210 (mouse leukemia).; assay type: functional, cell-based; summary of the method: as §3
KB [10] = assay: Antiproliferative activity against drug-resistant tumor cell line KBV20C.; assay type: functional, cell-based; details: Homo sapiens; summary of the method: as §5
Homo sapiens [11] = species on record: Homo sapiens; assay: In vitro Antiproliferative activity against peripheral blood lymphocytes (PBL) by treating PBL with compound for 3 days, then stimulating with PHA and then resuspending in compound free medium.; assay type: functional; details: 72 h
Summary of the method: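 Resting donor PBL held at 1×10⁶ cells/mL and treated with compound for up to 3 days, then washed. Stimulated with PHA for 24 h, diluted to 1×10⁵ cells/mL in drug-free medium with PHA and IL-2. Viability read after 6 days at 37 °C. Mean ±SD of three experiments.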

SMILES: O=Nc1c2cc(Cl)ccc2n2nnc3ccccc3c12
- MIC [1]: > 10 µM
- CC50 (Lymphoblastoid cell): 350 nM
- MIC (Shigella): > 200 µM
- MIC (Aspergillus fumigatus): > 200 µM
- IC50 (WIL2-NS): 200 nM
- MIC (Trichophyton benhamiae): > 200 µM
- IC50 (CCRF-SB): 400 nM
- IC50 (ACHN): 2600 nM
- IC50 (IMR-32): 800 nM
- IC50 (KB [2]): 1700 nM
- IC50 (MT4): 500 nM
- IC50 (HT-29): 1300 nM
- IC50 (MOLT-4): 200 nM
- CC50 (Homo sapiens [3]): 200 nM
- MIC (Candida albicans): > 200 µM
- IC50 (CCRF-CEM): 80 nM
- MIC [4]: > 5 µM
- IC50 (KB [5]): 1900 nM
- MIC [6]: > 5 µM
- MIC [7]: 4.7 µM (≈ 1.33 µg/mL)
- MIC (Staphylococcus): 0.4 µM (≈ 0.113 µg/mL)
- MIC (Mycobacterium): 0.6 µM (≈ 0.17 µg/mL)
- IC50 5637: 300 nM
- IC50 (CHO-K1): 1600 nM
- MIC (Candida parapsilosis): > 200 µM
- MIC (Cryptococcus neoformans): > 200 µM
- MIC (Candida tropicalis): > 200 µM
- IC50 (HeLa): 2700 nM
- IC50 (KB [8]): 1800 nM
- MIC (Salmonella): > 200 µM
- IC50 (KB [9]): 1100 nM
- MIC (Streptococcus): 0.8 µM (≈ 0.226 µg/mL)
- IC50 (L1210): 700 nM
- IC50 (KB [10]): 2100 nM
- CC50 (Homo sapiens [11]): 900 nM

SMILES: O=Nc1c2cc([N+](=O)[O-])ccc2n2nnc3ccccc3c12
- MIC (Shigella): > 200 µM
- MIC (Aspergillus fumigatus): > 200 µM
- IC50 (WIL2-NS): 12000 nM
- MIC (Trichophyton benhamiae): 66 µM (≈ 19.4 µg/mL)
- IC50 (CCRF-SB): 11000 nM
- IC50 (ACHN): > 50000 nM
- IC50 (IMR-32): 12000 nM
- IC50 (MT4): 1200 nM
- IC50 (HT-29): 18000 nM
- IC50 (MOLT-4): 6600 nM
- MIC (Candida albicans): 66 µM (≈ 19.4 µg/mL)
- IC50 (CCRF-CEM): 8200 nM
- MIC [4]: > 5 µM
- MIC (Staphylococcus): 0.09 µM (≈ 0.0264 µg/mL)
- IC50 5637: 29000 nM
- IC50 (CHO-K1): 42000 nM
- MIC (Candida parapsilosis): 66 µM (≈ 19.4 µg/mL)
- MIC (Cryptococcus neoformans): 7.4 µM (≈ 2.17 µg/mL)
- MIC (Candida tropicalis): 22 µM (≈ 6.45 µg/mL)
- IC50 (HeLa): 16000 nM
- MIC (Salmonella): > 200 µM
- MIC (Streptococcus): 0.09 µM (≈ 0.0264 µg/mL)
- IC50 (L1210): 9200 nM

SMILES: O=Nc1c2ccccc2n2nnc3ccc(Cl)cc3c12
- MIC [1]: 1.6 µM (≈ 0.452 µg/mL)
- MIC (Shigella): > 200 µM
- MIC (Aspergillus fumigatus): 9.4 µM (≈ 2.66 µg/mL)
- IC50 (WIL2-NS): 2700 nM
- MIC (Trichophyton benhamiae): 9.4 µM (≈ 2.66 µg/mL)
- IC50 (CCRF-SB): 7000 nM
- IC50 (ACHN): 11000 nM
- IC50 (IMR-32): 2300 nM
- IC50 (MT4): 1700 nM
- IC50 (HT-29): 24000 nM
- IC50 (MOLT-4): 2000 nM
- MIC (Candida albicans): 150 µM (≈ 42.4 µg/mL)
- IC50 (CCRF-CEM): 5000 nM
- MIC [4]: > 5 µM
- MIC [6]: 4.2 µM (≈ 1.19 µg/mL)
- MIC [7]: 1.8 µM (≈ 0.509 µg/mL)
- MIC (Staphylococcus): 0.05 µM (≈ 0.0141 µg/mL)
- MIC (Mycobacterium): 2.5 µM (≈ 0.707 µg/mL)
- IC50 5637: 2100 nM
- IC50 (CHO-K1): 31000 nM
- MIC (Candida parapsilosis): 19 µM (≈ 5.37 µg/mL)
- MIC (Cryptococcus neoformans): 0.8 µM (≈ 0.226 µg/mL)
- MIC (Candida tropicalis): 150 µM (≈ 42.4 µg/mL)
- IC50 (HeLa): 5400 nM
- MIC (Salmonella): > 200 µM
- MIC (Streptococcus): 0.1 µM (≈ 0.0283 µg/mL)
- IC50 (L1210): 7400 nM
